Only some compounds are listed: those with a hit (about 0.74% of all), similar ones and a draw of the others.
Tn7 DDE FP: inhibitors of Tn7 peptide binding to fibrin DD(E), primary screen, biochemical, fluorescence polarization, human fibrin, Tn7 probe. inhibition, % at 8.3 µM. FP displacement of FITC-Tn7 peptide from fibrin DD(E); 0% = median of compound wells per plate. Fibrinogen beta chain (Homo sapiens), P02675. actives 0.13% (n = 370,000). AID 720508, 2013;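 active means inhibition above the mean of compounds falling within the control limits plus 3 SD of them, cut at about 14% in these data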;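 further: 0% = plate median of compound wells and 100% = 10 µM Aha-Tn7 peptide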
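Assay system: Human fibrin DD(E) protein | Medium: Tris buffer with calcium and detergent, pH 7.8 | Reagent: 0.1 µM fluorescent Tn7 | Compound dosing: Single point at 8.3 µM | Times: 10 min preincubation, 3 h with tracer, room temperature | Detection: Fluorescence polarization of the labelled Tn7 tracer | Controls: Aha-Tn7 high control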
ARFGAP1 inhibitor: inhibitors of rat ARFGAP1 GAP activity, primary screen, biochemical, fluorescence polarization, GDP tracer; ADP-ribosylation factor GTPase-activating protein 1 (Rattus norvegicus), Q62848; Arfgap1-stimulated ARF1 GTP hydrolysis, GDP FP detection; inhibition, % at 16.5 µM; actives 0.26% (n = 360,000); AID 651572, 2012;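 active means inhibition above a per-plate limit, mean inhibition of low control wells plus 3 SD, cut at about 25% in these data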;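 further: 0% = DMSO wells with enzyme and 100% = wells lacking Arfgap1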
Target sequence (Q62848 1-136 limits assumed): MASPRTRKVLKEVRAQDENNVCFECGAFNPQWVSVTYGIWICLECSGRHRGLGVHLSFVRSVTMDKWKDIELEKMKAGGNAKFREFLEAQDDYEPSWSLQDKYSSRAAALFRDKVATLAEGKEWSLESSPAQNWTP
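Replicates: Single well per compound | Assay system: Truncated rat Arfgap1 GAP domain | Control set: No-Arfgap1 wells (100%) versus DMSO full-reaction wells (0%) | Times: Enzyme reaction 120 min at 25 °C after 20 min preincubation | Reagent: Human ARF1(Δ1-17)-GTP substrate | Measured by: Tracer-displacement fluorescence polarization with EDTA stop, 620/688 nm | Measure: Percent inhibition of Arfgap1-stimulated GTP hydrolysis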
ASAP1 GAP inh: inhibitors of human ASAP1 ArfGAP activity, primary screen, biochemical, fluorescence polarization; ASAP1-stimulated ARF1 GTP hydrolysis, GDP FP detection; Arf-GAP with SH3 domain, ANK repeat and PH domain-containing protein 1 (Homo sapiens), …; actives 0.19% (n = 360,000); inhibition, % at 16.5 µM; in the data active means inhibition above about 25%;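 further: 0% = vehicle with enzyme and substrate and 100% = no enzyme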
Target sequence (Q9ULH1 325-724 limits assumed): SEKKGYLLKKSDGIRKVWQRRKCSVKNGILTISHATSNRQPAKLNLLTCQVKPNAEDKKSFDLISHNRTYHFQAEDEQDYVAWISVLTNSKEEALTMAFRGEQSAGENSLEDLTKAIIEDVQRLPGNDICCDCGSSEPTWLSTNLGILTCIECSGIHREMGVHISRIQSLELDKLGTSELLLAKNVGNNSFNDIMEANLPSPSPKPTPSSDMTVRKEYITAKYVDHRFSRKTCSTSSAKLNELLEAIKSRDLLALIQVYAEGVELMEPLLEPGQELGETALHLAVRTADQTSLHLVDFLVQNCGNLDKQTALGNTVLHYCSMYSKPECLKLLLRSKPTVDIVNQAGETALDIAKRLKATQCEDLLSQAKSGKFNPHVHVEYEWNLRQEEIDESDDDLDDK
Tn6 DDE FP: inhibitors of Tn6 peptide binding to fibrin DD(E), primary screen, biochemical, fluorescence polarization, human fibrin, Tn6 probe | actives 0.21% (n = 370,000) | Fibrin DD(E) TRITC-Tn6 fluorescence polarization displacement | inhibition, % at 8.3 µM | Fibrinogen beta chain (Homo sapiens), P02675 | AID 720509, 2013;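 active means inhibition above a per-campaign cutoff: mean of compounds within control limits plus 3 SD, cut at about 15% in these data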;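 further: 0% = median of all compound wells on the plate and 100% = blocking peptide control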
Tn6 DDE ctr: counter-screen hit for Tn6 peptide-fibrin DD(E) binding disruption. shares compounds with Tn6 DDE FP. TRITC-Tn6 fluorescence polarization displacement; 0% = median of compound wells, not DMSO. inhibition, % at 8.3 µM. actives 2% (n = 680). AID 720621;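 active means inhibition above the mean of test compounds lying between the control limits plus 3 SD of those, cut at about 14% in these data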;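 further: 0% = median of compound wells and 100% = wells with Aha-Tn7 blocking peptide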
Tn6 DDE conf: inhibitors of Tn6 peptide binding to fibrin DD(E), confirmation, biochemical, fluorescence polarization, human fibrin, Tn6 probe | shares compounds with Tn6 DDE FP | FP displacement of TRITC-Tn6 peptide from DD(E); 0% = per-plate median of test wells | inhibition, % at 8.3 µM | actives 10% (n = 680);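 active means inhibition above the mean of compounds lying within the control limits plus 3 SD, cut at about 16% in these data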;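 further: 100% = high control wells holding a competing inhibitor peptide at 10 µM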
* hit, by the source's call; nt = no result shown; + = active, no number.

SMILES | Tn7 DDE FP | ARFGAP1 inhibitor | ASAP1 GAP inh | Tn6 DDE FP | Tn6 DDE ctr | Tn6 DDE conf
NC(=O)N1N=C2/C(=C/c3ccccc3)CCCC2C1c1ccccc1 (centres undefined) | -1 | -2 | -5 | 1 | nt | nt
CN(C)c1cccc(O)c1 | -4 | -5 | -6 | 34* | 0 | 3
Cc1cc(Sc2nc(NC(C)(C)C)nc(N3CCOCC3)n2)nc(Cl)n1 | 0 | 3 | -4 | 17* | 5 | -1
COC(=O)c1c[nH]c(=O)c2ccccc12 | 2 | -12 | -5 | 16* | 4 | -4
CCOC(=O)CNC(=O)N(C)[C@H]1C[C@H]2c3[nH]c4c(-c5ccccc5)cccc4c3CCN2C(=O)[C@H]1[C@H](C)O | -4 | 8 | -7 | 2 | nt | nt
NC(=S)N/N=C/c1cccc(O)c1O | 3 | 0 | -1 | 8 | nt | nt
CCN(CC)S(=O)(=O)c1ccc(C(=O)NCc2ccc3c(c2)cc(C)n3C)cc1 | 4 | 9 | 13 | 80* | 7 | -4
COc1cccc(OCC(=O)Nc2ccccc2NC(C)=O)c1 | -7 | 18 | 2 | 17* | -1 | -2
COc1ccc(Nc2c(-c3ccc(F)cc3)nc3nc(C)cc(C)n23)cc1 | 8 | -1 | -1 | 17* | -1 | -7
Nc1nc2c(-c3ccc([N+](=O)[O-])cc3)nnn2c2ccccc12 | -4 | -3 | 13 | 7 | nt | nt
CC(C)C1=CC2C3C(C(C(C)C)=CC(=O)[C@@]3(C)O)C1C(=O)C2(C)O (some centres undefined) | 1 | 12 | -7 | 9 | nt | nt
CCOc1ccc(C(=O)CCC(=O)NCC(=O)Nc2ccc(F)c(F)c2F)cc1 | 2 | 10 | -6 | 2 | nt | nt
CCN(c1ccccc1)S(=O)(=O)c1cc(C(=O)NCC(c2ccc(OC)cc2)N(C)C)ccc1C (centres undefined) | 6 | -6 | 19 | 17* | -1 | -8
COC(=O)[C@]12C[C@H](CC(=O)NCc3ccc(C)o3)C(=O)N(CCC3=CCCCC3)C1=C[C@H](COCc1ccccc1)O[C@@H]2C | -4 | -1 | 6 | 7 | nt | nt
CCc1ccc(NC(=S)Nc2cc(OC)c(NC(=O)C(C)C)cc2OC)cc1 | -5 | 5 | 2 | 25* | 2 | 2
Cc1cccnc1C(NC(=O)C1CCN(CCOc2ccc(Cl)cc2Cl)CC1)c1ccc(Cl)cc1 (centres undefined) | -1 | -1 | 3 | 16* | 7 | 0
Cc1c(CN2CCN(c3ncc(Cc4ccccc4)cn3)CC2)c(=O)n(-c2ccccc2)n1C | 3 | -9 | 8 | -1 | nt | nt
CCN(CC(=O)NC1CCCC1)S(=O)(=O)c1ccc(Br)cc1 | -3 | 5 | 15 | 16* | 5 | -2
COc1cc(/C=C2\SC(N)=NC2=O)cc(Cl)c1O | -1 | 1 | 3 | -11 | nt | nt
Cc1ccc(-c2cc(-c3nnc(SCC(=O)NC4CCCCC4)n3N)[nH]n2)cc1 | 0 | nt | nt | -4 | nt | nt
COC(=O)[C@]12C[C@H](CC(=O)NCc3ccc(OC)c(OC)c3)C(=O)N(Cc3ccccc3)C1=C[C@H](C1CCCC1)O[C@@H]2C | 3 | 2 | -15 | 1 | nt | nt
CC1N(C)c2cc(NC(=O)c3ccco3)ccc2C1(C)C (centres undefined) | -20 | -1 | 21 | + | 2 | 5
Cn1c(N)c(C(=O)COC(=O)CC2CC3CCC2C3)c(=O)n(C)c1=O (centres undefined) | 7 | -1 | -9 | 16* | 9 | 6
CCOC(=O)C1=C(C(=O)OCC)C2N(Cc3ccc(C#N)cc3)c3ccccc3[C@@]23C[C@@H](C(=O)OC)N(S(=O)(=O)c2ccc(C)cc2)C3=N1 (some centres undefined) | -1 | 1 | -9 | 2 | nt | nt
CCn1c(CSc2n[nH]c(N)n2)nc2cc(C(=O)O)ccc21 | 9 | -11 | -18 | 29* | -6 | 22*
SMILES | Tn7 DDE FP | ARFGAP1 inhibitor | ASAP1 GAP inh | Tn6 DDE FP | Tn6 DDE ctr | Tn6 DDE conf
C[C@@H]1CN([C@@H](C)CO)C(=O)CCCn2cc(nn2)CO[C@H]1CN(C)C(=O)CCC(F)(F)F | -7 | 0 | -3 | 3 | nt | nt
O=C(N/N=C/c1cccnc1)c1[nH]ncc1Br | 0 | -4 | 6 | 4 | nt | nt
C/C=C/C(=O)N1CC2(CC(c3cccc(NC(=O)/C(C)=C/C)c3)=NO2)C[C@H]1C(N)=O (some centres undefined) | 10 | -5 | 0 | 17* | -1 | 3
CCCc1c(C)c2cc(C)ccc2[nH]c1=O | 1 | -8 | -6 | 18* | -1 | -5
O=C1CC(Nc2ccc(N3CCOCC3)cc2)C(=O)N1Cc1ccccc1 (centres undefined) | 4 | 4 | 1 | 20* | 2 | 0
CC(C)(C)n1nc2c(c1NC(=O)COc1ccc(F)cc1)CS(=O)(=O)C2 | 9 | -14 | -4 | 16* | -9 | -11
C[C@@]12C(C[C@H](O)[C@@]34C[C@@H](CCC13)[C@@H](CO)C4=O)[C@](C)(C(=O)O)CC[C@@H]2O (some centres undefined) | 6 | 1 | 8 | 21* | -3 | -9
Cc1cc2cc(CNC(=O)c3ccc(S(=O)(=O)N4CCCC4)cc3)ccc2n1C | -4 | -5 | 7 | 60* | -5 | 5
N/C(=N\OC(=O)c1ccccc1[N+](=O)[O-])c1cccnc1 | -4 | 3 | 2 | -1 | nt | nt
C[C@H]1[C@@H](OC(=O)NCc2cccs2)CC[C@@]23CCCN2C(=O)CCC[C@@H]13 | 3 | nt | nt | 5 | nt | nt
COC(=O)c1ccc(N)c2c(N)ccc(C(=O)OC)c12 | -3 | 5 | 0 | 4 | nt | nt
Cc1ccc(C2C=C(c3ccccc3)Nc3ncnn32)cc1 (centres undefined) | 1 | 14 | 9 | 2 | nt | nt
CCC1=C(CC2NCCc3ccccc32)CC2c3cc(OC)c(OC)cc3CCN2C1 (centres undefined) | 9 | -6 | -3 | 23* | 4 | 3
Cc1ccc(NC(=O)c2ccc(-n3cccn3)c([N+](=O)[O-])c2)cc1 | 4 | -16 | -8 | 1 | nt | nt
CCCCNc1c(-c2ccccn2)nc2nc(C)cc(C)n12 | -3 | -4 | -7 | 2 | nt | nt
CCOc1ccc(NC(=O)CN2C(=O)c3cccc4cccc2c34)cc1 | 0 | 1 | 1 | -4 | nt | nt
